Measured values as given in ChEMBL document CHEMBL1156917, “Stereoselective synthesis of desloratadine derivatives as antagonist of histamine” (Bioorg Med Chem, 2010).

What was measured:
Assay type in all cases: functional, tissue-based
[1] = molecular target: Histamine H1 receptor (Cavia porcellus) (UniProt P31389); assay: Antagonist activity at histamine H1 receptor in Dunkin-Hartley guinea pig ileum assessed as inhibition of histamine-induced contractions at 30 umol/L; details: at 30 µM
In short: (§1)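 Ileum segments (2 cm) were taken from stunned animals and mounted in an organ bath under 1 g initial load. The bath held Tyrode's solution at 37 °C, continuously oxygenated. After 20 min stabilization, noncumulative submaximal histamine stimuli were given. Isometric contractions were recorded without compound and after 3-5 min incubation with compound.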

[2] = molecular target: Histamine H1 receptor (Cavia porcellus) (UniProt P31389); assay: Antagonist activity at histamine H1 receptor in Dunkin-Hartley guinea pig ileum assessed as inhibition of histamine-induced contractions at 3 umol/L; details: at 3 µM; in short: as §1
[3] = molecular target: Histamine H1 receptor (Cavia porcellus) (UniProt P31389); assay: Antagonist activity at histamine H1 receptor in Dunkin-Hartley guinea pig ileum assessed as inhibition of histamine-induced contractions at 10 umol/L; details: at 10 µM; in short: as §1

Chain of Histamine H1 receptor (Cavia porcellus) (P31389 whole entry): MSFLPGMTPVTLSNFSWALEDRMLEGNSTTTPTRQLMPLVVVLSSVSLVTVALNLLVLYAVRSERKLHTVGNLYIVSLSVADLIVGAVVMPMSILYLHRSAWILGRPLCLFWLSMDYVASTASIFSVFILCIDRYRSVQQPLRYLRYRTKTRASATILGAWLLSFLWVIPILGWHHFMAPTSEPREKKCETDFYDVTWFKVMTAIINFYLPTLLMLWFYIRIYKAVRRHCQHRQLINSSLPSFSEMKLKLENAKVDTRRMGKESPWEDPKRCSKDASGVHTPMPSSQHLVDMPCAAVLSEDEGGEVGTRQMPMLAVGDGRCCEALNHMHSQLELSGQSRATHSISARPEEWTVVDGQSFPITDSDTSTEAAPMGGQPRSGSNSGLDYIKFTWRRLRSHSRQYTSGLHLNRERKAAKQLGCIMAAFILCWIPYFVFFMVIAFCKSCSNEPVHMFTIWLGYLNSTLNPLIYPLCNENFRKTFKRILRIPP

Structure (SMILES) | inhibition [1] | inhibition [2] | inhibition [3]
COc1cc(/C=C2\OC(=O)C=C2CN2CCC(=C3c4ccc(Cl)cc4CCc4cccnc43)CC2)ccc1O | 62.6% | 4.67% | 42.5%
CCOC(=O)N1CCC(=C2c3ccc(Cl)cc3CCc3cccnc32)CC1 | 64.7% | 15.7% | 33.4%
O=C1C=C(CN2CCC(=C3c4ccc(Cl)cc4CCc4cccnc43)CC2)/C(=C/c2ccc(F)cc2)O1 | 30.6% | 6.99% | 19%
O=C1C=C(CN2CCC(=C3c4ccc(Cl)cc4CCc4cccnc43)CC2)/C(=C/c2ccc(O)cc2)O1 | 65.6% | 3.54% | 41%
O=C1C=C(CN2CCC(=C3c4ccc(Cl)cc4CCc4cccnc43)CC2)/C(=C/c2ccc(Cl)cc2)O1 | 66.7% | 37% | 51.3%
COc1ccccc1C(O)C1OC(=O)C=C1CN1CCC(=C2c3ccc(Cl)cc3CCc3cccnc32)CC1 (configuration not stated) | 74.1% | 40.8% | 61.5%
O=C1C=C(CN2CCC(=C3c4ccc(Cl)cc4CCc4cccnc43)CC2)CO1 | 94.8% | 33.4% | 79%
Clc1ccc2c(c1)CCc1cccnc1C2=C1CCNCC1 | 80.4% | 47.4% | 77.7%
COc1ccccc1/C=C1\OC(=O)C=C1CN1CCC(=C2c3ccc(Cl)cc3CCc3cccnc32)CC1 | 87.8% | 29.4% | 59.2%
O=C1C=C(CN2CCC(=C3c4ccc(Cl)cc4CCc4cccnc43)CC2)C(C(O)c2ccccc2)O1 (configuration not stated) | – | 42.7% | –
CN(C)c1ccc(/C=C2\OC(=O)C=C2CN2CCC(=C3c4ccc(Cl)cc4CCc4cccnc43)CC2)cc1 | 82.3% | 61.6% | 77.6%
COc1cc(/C=C2\OC(=O)C=C2CN2CCC(=C3c4ccc(Cl)cc4CCc4cccnc43)CC2)cc(OC)c1OC | 52.8% | 4.23% | 32.9%
CS(=O)(=O)c1ccc(/C=C2\OC(=O)C=C2CN2CCC(=C3c4ccc(Cl)cc4CCc4cccnc43)CC2)cc1 | 71.9% | 12.4% | 50.4%
